The source of these data is paper PMC5498144 (BMB Reports, 2017).

Data set [1] addresses T1, PTPN2 (Homo sapiens, UniProt P17706).
T1 sequence (P17706 1-415): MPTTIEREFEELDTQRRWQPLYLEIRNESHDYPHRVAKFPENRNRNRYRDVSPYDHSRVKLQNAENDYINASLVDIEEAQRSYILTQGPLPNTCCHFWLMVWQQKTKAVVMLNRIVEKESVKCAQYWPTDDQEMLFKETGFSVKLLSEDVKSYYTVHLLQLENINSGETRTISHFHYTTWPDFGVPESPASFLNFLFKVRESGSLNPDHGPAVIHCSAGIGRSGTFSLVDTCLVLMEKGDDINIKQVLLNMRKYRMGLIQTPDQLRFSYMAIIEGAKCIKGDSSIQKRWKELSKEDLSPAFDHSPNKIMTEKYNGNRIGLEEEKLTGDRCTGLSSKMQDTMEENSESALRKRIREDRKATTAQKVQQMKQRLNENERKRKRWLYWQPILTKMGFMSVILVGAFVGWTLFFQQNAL
Put plainly: DARTS assay. It is filed as binding. The note with it: 1 μM pretreatment 20 min, then trypsin on ice; PTPN2/trypsin 100:1.

The target of another data set is T2, DUSP23 (Homo sapiens, UniProt Q9BVJ7).
T2 sequence (Q9BVJ7 1-150): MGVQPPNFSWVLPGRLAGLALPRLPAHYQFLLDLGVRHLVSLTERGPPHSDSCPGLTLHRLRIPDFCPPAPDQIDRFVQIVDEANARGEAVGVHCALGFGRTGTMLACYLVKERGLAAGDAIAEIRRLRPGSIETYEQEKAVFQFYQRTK
Put plainly: In vitro phosphatase assay with OMFP as substrate. It is filed as biochemical. Put shortly: (§1)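 His-tagged human PTPs expressed in E. coli BL21(DE3)-RIL (1 mM IPTG, 37°C, 3 h) and Ni-NTA purified. 100 nM enzyme in 30 mM Tris-HCl pH 7.0, 75 mM NaCl, 1 mM EDTA, 0.4 mM DTT, 0.132% BSA, 1% DMSO final. Test compound (water-dissolved; 0, 5, 10 μM) present; started with 100 μM OMFP; 30 min at 37°C. Fluorescence ex 495/em 535 nm; triplicates; IC50 by curve fitting.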

Another data set deals with T3, DUSP8 (Homo sapiens, UniProt Q13202).
T3 sequence (Q13202 1-625): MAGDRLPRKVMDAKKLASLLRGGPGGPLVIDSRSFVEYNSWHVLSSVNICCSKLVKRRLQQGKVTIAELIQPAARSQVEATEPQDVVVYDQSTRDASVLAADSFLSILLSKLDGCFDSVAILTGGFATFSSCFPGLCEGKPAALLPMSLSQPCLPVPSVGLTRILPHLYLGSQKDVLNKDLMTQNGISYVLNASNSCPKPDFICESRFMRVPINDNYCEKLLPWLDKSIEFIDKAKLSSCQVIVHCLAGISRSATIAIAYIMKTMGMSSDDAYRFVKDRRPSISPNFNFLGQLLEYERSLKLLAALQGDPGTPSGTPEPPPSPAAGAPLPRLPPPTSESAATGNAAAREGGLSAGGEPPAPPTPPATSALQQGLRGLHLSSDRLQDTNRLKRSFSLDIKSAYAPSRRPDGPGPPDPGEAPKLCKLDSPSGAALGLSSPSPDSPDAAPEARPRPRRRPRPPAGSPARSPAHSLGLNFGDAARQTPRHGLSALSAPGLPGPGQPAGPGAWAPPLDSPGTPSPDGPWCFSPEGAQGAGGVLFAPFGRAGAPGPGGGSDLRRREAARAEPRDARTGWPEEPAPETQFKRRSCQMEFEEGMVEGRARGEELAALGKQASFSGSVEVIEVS
Put plainly: In vitro phosphatase assay with OMFP as substrate. The class given is biochemical. An outline of the steps:
as §1

A further data set has as its target DUSP3 (Homo sapiens, UniProt P51452). Put plainly: In vitro phosphatase assay with OMFP as substrate. It is filed as biochemical. An outline of the steps: as §1
In a further data set the target is T4, Cdc25B (Homo sapiens, UniProt P30305).
T4 sequence (P30305 1-580): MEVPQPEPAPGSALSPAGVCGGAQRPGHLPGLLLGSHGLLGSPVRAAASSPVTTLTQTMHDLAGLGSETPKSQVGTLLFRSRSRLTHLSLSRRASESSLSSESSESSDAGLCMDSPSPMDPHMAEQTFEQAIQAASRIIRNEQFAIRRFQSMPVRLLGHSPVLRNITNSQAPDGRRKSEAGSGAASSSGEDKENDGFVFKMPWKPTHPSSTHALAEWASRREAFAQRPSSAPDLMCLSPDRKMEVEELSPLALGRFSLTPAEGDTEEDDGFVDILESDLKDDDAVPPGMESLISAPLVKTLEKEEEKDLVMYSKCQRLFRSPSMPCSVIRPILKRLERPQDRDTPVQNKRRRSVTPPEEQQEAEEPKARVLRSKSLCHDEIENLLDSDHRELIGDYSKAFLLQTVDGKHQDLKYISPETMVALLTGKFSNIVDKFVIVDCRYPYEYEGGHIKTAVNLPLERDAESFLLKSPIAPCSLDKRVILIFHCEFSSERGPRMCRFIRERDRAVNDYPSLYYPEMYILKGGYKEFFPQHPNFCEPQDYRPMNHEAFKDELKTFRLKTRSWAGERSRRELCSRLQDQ
The experiment in a line: In vitro phosphatase assay with OMFP as substrate. The class given is biochemical. Put shortly:
as §1

A further data set has as its target T5, Laforin (Homo sapiens, UniProt O95278).
T5 sequence (O95278 1-331): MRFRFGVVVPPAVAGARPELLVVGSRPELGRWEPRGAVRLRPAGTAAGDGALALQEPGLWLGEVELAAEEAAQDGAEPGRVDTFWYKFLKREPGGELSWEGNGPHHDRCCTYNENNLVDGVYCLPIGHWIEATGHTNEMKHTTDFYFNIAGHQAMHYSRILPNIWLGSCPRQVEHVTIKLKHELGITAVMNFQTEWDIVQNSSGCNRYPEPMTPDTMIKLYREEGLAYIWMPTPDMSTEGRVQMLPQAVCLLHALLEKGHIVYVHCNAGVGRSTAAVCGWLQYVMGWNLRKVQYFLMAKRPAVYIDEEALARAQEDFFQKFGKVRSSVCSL
Put plainly: In vitro phosphatase assay with OMFP as substrate. The class given is biochemical. Put shortly:
as §1

Data set [2] deals with T1, PTPN2. Put plainly: Kinetic analysis. The class given is biochemical.
A further data set has as its target T6, SSH3 (Homo sapiens, UniProt Q8TE77).
T6 sequence (Q8TE77 1-659): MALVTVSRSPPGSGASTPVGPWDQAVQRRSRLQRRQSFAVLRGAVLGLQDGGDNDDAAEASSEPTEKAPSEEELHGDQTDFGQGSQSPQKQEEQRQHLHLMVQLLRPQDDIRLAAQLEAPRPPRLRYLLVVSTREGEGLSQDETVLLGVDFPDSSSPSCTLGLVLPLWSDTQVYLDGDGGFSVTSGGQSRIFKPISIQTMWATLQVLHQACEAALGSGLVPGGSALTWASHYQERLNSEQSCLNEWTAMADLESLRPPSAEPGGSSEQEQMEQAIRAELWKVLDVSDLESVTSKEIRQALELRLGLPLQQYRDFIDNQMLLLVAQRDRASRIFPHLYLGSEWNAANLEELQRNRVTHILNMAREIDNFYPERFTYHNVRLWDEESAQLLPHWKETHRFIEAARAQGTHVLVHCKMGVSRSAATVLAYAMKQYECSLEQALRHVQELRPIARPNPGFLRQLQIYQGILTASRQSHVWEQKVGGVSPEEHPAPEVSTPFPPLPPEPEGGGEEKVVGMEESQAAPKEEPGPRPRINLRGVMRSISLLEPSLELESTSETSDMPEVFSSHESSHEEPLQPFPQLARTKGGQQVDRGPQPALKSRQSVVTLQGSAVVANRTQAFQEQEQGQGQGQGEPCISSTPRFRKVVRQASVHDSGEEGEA
Put plainly: In vitro phosphatase assay with OMFP as substrate. The class given is biochemical. An outline of the steps: as §1

Data set [3] deals with PTPN2-mediated dephosphorylation of STAT3 at Tyr-705. The class given is cell-based, human. As to conditions: HEK 293 cells with FLAG-PTPN2, 1.5 μM 6 h, then IL-6 10 ng/ml 30 min. Put shortly:
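HEK 293 cells transfected with FLAG-PTPN2 wild type or catalytically dead C216S plasmid using polyethylenimine. After 42 h, treated with test compound (1.5 μM) for 6 h, then IL-6 (10 ng/ml) for 30 min. Cells lysed in PTP lysis buffer. Immunoblots probed for phospho-STAT3 Tyr-705 and total STAT3, detected by ECL and quantified by densitometry relative to the IL-6-stimulated group.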

A further data set concerns the target T7, CD45 (Homo sapiens, UniProt P08575).
T7 sequence (P08575 653-912 limits assumed): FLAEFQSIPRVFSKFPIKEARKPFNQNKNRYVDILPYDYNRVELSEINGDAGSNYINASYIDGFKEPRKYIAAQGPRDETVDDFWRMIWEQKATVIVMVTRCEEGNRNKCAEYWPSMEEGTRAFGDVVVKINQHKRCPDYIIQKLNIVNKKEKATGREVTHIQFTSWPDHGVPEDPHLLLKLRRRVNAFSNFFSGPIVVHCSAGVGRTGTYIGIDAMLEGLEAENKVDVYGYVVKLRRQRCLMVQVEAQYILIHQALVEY
Put plainly: In vitro phosphatase assay with OMFP as substrate. The class given is biochemical. Put shortly:
as §1

Another data set addresses T8, DUSP18 (Homo sapiens, UniProt Q8NEJ0).
T8 sequence (Q8NEJ0 1-188): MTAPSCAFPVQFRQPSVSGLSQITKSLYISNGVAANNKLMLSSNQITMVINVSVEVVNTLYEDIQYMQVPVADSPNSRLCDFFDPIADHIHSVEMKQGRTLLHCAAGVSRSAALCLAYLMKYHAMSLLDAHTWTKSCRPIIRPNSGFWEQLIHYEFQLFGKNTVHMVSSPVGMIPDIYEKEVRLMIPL
Put plainly: In vitro phosphatase assay with OMFP as substrate. It is filed as biochemical. An outline of the steps:
as §1

The test system of a further data set is HEK 293 cells. The experiment in a line: Cell viability assay. It is filed as cell-based, human. The note with it: 6 h, up to 1.5 μM (tested 1, 1.5, 2, 3 μM). An outline of the steps:
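HEK 293 cells grown in DMEM with 10% FBS and 1% penicillin/streptomycin under 5% CO2. Seeded at 1.5 × 10^6 cells/well and left overnight, then exposed to test compound (1, 1.5, 2, 3 μM) for 6 h. Water-soluble tetrazolium reagent added for 1 h at 37°C; absorbance read at 450 nm against a 650 nm reference. Mean ± SEM of three independent experiments; Student's t-test versus untreated.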

For another data set, the target named is PTEN (Homo sapiens, UniProt P60484). Put plainly: In vitro phosphatase assay with OMFP as substrate. The class given is biochemical. Put shortly: as §1
Sequence of PTEN (P60484 whole entry, species assumed): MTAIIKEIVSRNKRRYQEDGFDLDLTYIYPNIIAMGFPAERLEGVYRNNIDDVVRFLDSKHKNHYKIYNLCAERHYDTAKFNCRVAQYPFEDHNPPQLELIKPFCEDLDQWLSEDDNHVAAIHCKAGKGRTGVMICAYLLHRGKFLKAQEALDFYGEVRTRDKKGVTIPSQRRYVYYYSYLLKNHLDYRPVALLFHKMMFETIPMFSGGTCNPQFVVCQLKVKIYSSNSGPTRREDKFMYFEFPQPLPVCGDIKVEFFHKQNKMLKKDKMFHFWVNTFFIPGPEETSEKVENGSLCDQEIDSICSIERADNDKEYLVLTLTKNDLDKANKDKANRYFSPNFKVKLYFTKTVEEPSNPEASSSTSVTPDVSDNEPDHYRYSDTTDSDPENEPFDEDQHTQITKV

Sequence of DUSP3 (P51452 whole entry, species assumed): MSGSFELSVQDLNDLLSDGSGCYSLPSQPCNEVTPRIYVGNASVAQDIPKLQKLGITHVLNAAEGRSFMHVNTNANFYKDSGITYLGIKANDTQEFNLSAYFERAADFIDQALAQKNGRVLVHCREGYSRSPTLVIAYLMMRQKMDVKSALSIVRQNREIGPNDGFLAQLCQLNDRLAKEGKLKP

Take `O=S(=O)(F)Cc1ccccc1` [PMSF, phenylmethylsulfonyl fluoride]: the “Proteolysis of PTPN2 by trypsin (DARTS)” value at PTPN2 [1] is listed as “decreased”.

For the compound `CC(C)(C)C(=O)Nc1ccc2c(c1)C(=O)C(=O)c1ccccc1-2` [PTP inhibitor XIX, N-[9, 10-dioxo-9, 10-dihydro-phenanthren-2-yl]-2,2-dimethyl-propionamide], the IC50 (commonly the concentration that inhibits the measured activity by half) is greater than 50 µM against DUSP23; greater than 50 µM at DUSP8; greater than 50 µM on DUSP3; greater than 50 µM at Cdc25B; greater than 100 µM on Laforin; greater than 50 µM at SSH3. For the same compound, the IC50 is 0.86 ± 0.03 µM at CD45, greater than 50 µM against DUSP18 and 1.78 ± 0.34 µM against PTEN. The inhibitory constant (Ki) (in general, the dissociation constant of the complex between target and ligand, obtained from inhibition or displacement) at PTPN2 [2] was determined as 0.76 ± 0.08 µM. Further, the “PTPN2-mediated dephosphorylation of STAT3 at Tyr-705” value in data set [3] is recorded as “inhibited”. The “Cytotoxic effects (cell viability)” value in the data set on HEK 293 cells is reported as “no apparent cytotoxic effects”.
